WT yeast gro inh – growth inhibition of WT yeast, mitochondrial fusion screen | mitochondrial fusion phenotypic screen, WT strain | inhibition, % at 10 µM | actives 2.1% (n = 190,000) | AID 1362; in the data active = inhibition above about 58%; tested in S. cerevisiae
Lmaj promast – Leishmania major promastigote growth inhibition. actives 9% (n = 200,000). AID 1063. Leishmania major promastigotes, resazurin fluorescence viability. inhibition, % at 10 µM;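 note: promastigotes grown with compound for 44 hours at 28 °C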
Diaph inh CS – counter-screen for diaphorase-based assays: diaphorase inhibitors and chemical oxidizers; diaphorase resazurin-to-resorufin fluorescence, NADH, 16 min; bacterial (C. kluyveri) enzyme, not human; inhibition, % at 20 µM; actives 0.69% (n = 190,000);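 active = primary screen inhibition at 20 µM above a set limit, cut at about 50% in these data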
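Assay system – diaphorase enzyme from Clostridium kluyveri · Amount – diaphorase 0.14 U/mL (working solution) · Times – reaction incubation of 16 min at room temperature · Controls – No-NADH positive control and DMSO neutral control · Signal – resorufin fluorescence 544/590 nm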
G6PDH CS – counter-screen for G6PDH assay hits: L. mesenteroides G6PDH inhibition; AID 1020; actives 0.12% (n = 200,000); inhibition, % at 5 µM; Purified L. mesenteroides G6PDH, diaphorase/resazurin coupled fluorescence, 45 min
Diaphorase act – counter-screen for diaphorase-based assays: diaphorase activators and chemical reducers. Diaphorase/resazurin coupled assay, resorufin fluorescence, 16 min; stronger effect = higher value; 1 = vehicle wells, 0 = NADH-free wells. activation factor at 20 µM. actives 0.005% (n = 190,000). AID 1229;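 active = diaphorase activity raised at least twofold by the compound at 20 µM; inactive = activation factor below 2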
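Test system: Clostridium kluyveri diaphorase, purified enzyme. Buffer or medium: 50 mM HEPES pH 7.4 buffer plus MgCl2 and Tween 20. Also added: 0.114 mM NADH and 0.1 mM resazurin, final amounts. Dosing: compound 20 µM once, DMSO 1%. Schedule: 16 min enzyme reaction, ambient temperature. Detection: fluorescence of resorufin, 544 nm excitation, 590 nm emission.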
A number is an active result; n = inactive; x = no result shown. Rows were chosen to be rich in hits. Some 11% of all compounds tested hit in one or more screens of this group. Cut-off read from the data, not from the text of the source, unless noted: active = inhibition above about 50%; inactive = the rest.

SMILES | WT yeast gro inh | Lmaj promast | Diaph inh CS | G6PDH CS | Diaphorase act
c1ccc(CNCC2COc3ccccc3O2)cc1 (configuration not stated) | n | 91 | n | n | n
OCCNCCOc1ccccc1F | n | n | n | n | n
O=C(CN1C(=O)CSc2ccc(S(=O)(=O)N3CCOCC3)cc21)NCCCN1CCc2ccccc2C1 | n | n | n | n | n
COc1ccc(OCCSc2nnc(-c3ccc(OC)cc3)n2N)cc1 | n | n | n | n | n
CC(C)CC(=O)NC(=S)Nc1cccc(NC(=O)c2ccccc2Cl)c1 | n | n | n | n | n
Cc1cc(C)c(C#N)c(SCC(=O)c2ccc(Cl)cc2Cl)n1 | n | 100.0 | n | n | n
CC(C)Oc1ccc(C(=O)N(Cc2ccco2)C2CCS(=O)(=O)C2)cc1 (configuration not stated) | n | n | n | n | n
O=C(CSc1ncn[nH]1)NCc1ccccc1 | 88.5 | n | n | n | n
C=CCc1ccccc1OCCNCc1ccccc1 | n | 71 | n | n | n
S=C(Nc1cccc2ccccc12)NC1CCCCC1 | 75 | 99 | n | n | n
CN=c1scc(-c2c[nH]c3ccccc23)n1C | n | n | n | n | n
COCC1CCN(Cc2cn(Cc3ccccc3)nc2-c2cc3ccccc3o2)CC1 | n | n | n | n | n
CCOC(=O)COc1ccc2ccccc2c1/C=C/[N+](=O)[O-] | 86 | 90 | n | n | n
COc1ccc(CCNC(=S)NC2CCN(Cc3ccccc3)CC2)cc1 | n | 74.3 | n | n | n
CC(C)(C)C(=O)Nc1nnc(CSCc2ccccc2F)s1 | n | 100 | n | n | n
COc1ccc(NS(=O)(=O)c2cc(NC(=O)c3ccc(C)o3)ccc2N2CCCCC2)cc1 | n | 99.0 | n | n | n
C#CCSc1nc2[nH]ncc2c(=O)[nH]1 | n | 53 | n | n | n
OCC1(Cc2ccc(Cl)cc2)CCN(CCCc2ccccc2)CC1 | n | 95 | n | n | n
Fc1ccc(NC(=S)NNc2ncc(C(F)(F)F)cc2Cl)c(F)c1 | n | n | n | n | n
CC1CCN(C(=O)CNS(=O)(=O)c2ccc(Br)s2)CC1 | n | n | n | n | n
NC(=O)c1ccc(C(F)(F)F)n(Cc2cccc(Cl)c2)c1=O | n | n | n | n | n
S=C(NCc1cccnc1)NCc1cccnc1 | n | n | n | n | n
CC1(C)COC(/C=C/c2cccc([N+](=O)[O-])c2)=N1 | n | 98 | n | n | n
CCN(CC)Cc1c(O)ccc2occ(C(=O)c3ccc(OC)cc3)c12 | n | 87.8 | n | n | n
O=c1cc(N2CCCCC2)c(-c2ccccc2)nn1Cc1ccc(F)cc1 | 83.1 | n | n | n | n
SMILES | WT yeast gro inh | Lmaj promast | Diaph inh CS | G6PDH CS | Diaphorase act
O=Cc1cc2ccccc2nc1SCCCF | n | 58 | n | n | n
C/C(N)=C(/C#N)C(=O)CSc1nc2scc(-c3ccccc3)c2c(=O)n1C | n | n | n | n | n
O=C(NC(Nc1nc2ccc([N+](=O)[O-])cc2s1)(C(F)(F)F)C(F)(F)F)c1ccccc1Cl | n | 100 | n | n | n
COc1ccc(OCc2cccc(C(=O)Nc3ccc(CN4CCCCC4)cc3)c2)cc1 | n | 78 | n | n | n
CC(=O)C1=C(C)NC(SCC(=O)c2ccc(Cl)cc2Cl)=C(C#N)C1c1ccco1 (configuration not stated) | n | 61 | n | n | n
O=C(/C=C/c1ccc2c(c1)OCO2)N1CCN(c2ccc(Cl)cc2)CC1 | n | n | n | n | n
O=c1c2c(nc3cc(-c4ccc(Cl)cc4)[nH]n13)CCS2 | n | n | n | n | n
CCC12CCCN3CCC4(C(=C(C(=O)OC)C1)Nc1ccccc14)C32 (configuration not stated) | n | n | n | n | n
Cc1ccccc1NC(=S)NCCc1ccccc1 | n | n | n | n | n
CCn1nc(C)c(CNC(=O)CCc2nnc(-c3ccc(C(C)=O)s3)o2)c1C | n | n | n | n | n
O=C(COc1ccc2ccccc2c1)Nc1ccc2c3c(cccc13)CC2 | n | n | n | n | n
Cc1nn(-c2ccccc2)c(Cl)c1CN(C(=O)CCl)c1cccc2ccccc12 | n | 98.7 | n | n | n
O=C(CSc1ccc(Cl)cc1)N1CCN(c2c(Cl)cccc2[N+](=O)[O-])CC1 | n | 64.8 | n | n | n
CN1CCN(C(=S)SCc2nc(N)nc(Nc3ccc(F)cc3)n2)CC1 | n | n | n | n | n
Cc1ccc(NS(=O)(=O)c2cc(C(=O)Nc3cccc(N(C)S(C)(=O)=O)c3)ccc2C)c(C)c1 | n | 69.1 | n | n | n
COc1cccc(NC(=S)N(CCCN2CCCC2)Cc2ccco2)c1 | n | n | n | n | n
N#CCCN(C(=O)COC(=O)c1ccc(S(=O)(=O)Nc2ccccc2)cc1)c1ccccc1 | n | n | n | n | n
CCCN(CCC)CC(O)CN1C(=O)N(CN2C(=O)N(CC(O)CN(CCC)CCC)C(=O)C2(C)C)C(C)(C)C1=O (configuration not stated) | n | n | n | n | n
O=C(NCCc1ccccc1)C(=O)NCc1ccncc1 | n | n | n | n | n
O=C(OCCN=C1NS(=O)(=O)c2ccccc21)c1cccs1 | n | n | n | n | n
O=C1c2ccccc2NC(c2ccc3c(c2)OCO3)N1O (configuration not stated) | n | n | n | n | n
CC1CC2=C(NC(=S)NC2c2cccc(F)c2)/C(=C/c2cccc(F)c2)C1 (configuration not stated) | 61 | n | n | n | n
O=C(NCc1ccco1)c1ccc(COc2ccc(Cl)cc2)cc1 | n | 50 | n | n | n
CCCCn1nnc(NC(=O)c2ccc(-c3cccc(Cl)c3)o2)n1 | n | 51 | n | n | n
Cc1nn(C2CCS(=O)(=O)C2)c(Cl)c1/C=C/C(=O)OCC(=O)Nc1ccccc1OC(F)F (configuration not stated) | n | 51 | n | n | n
SMILES | WT yeast gro inh | Lmaj promast | Diaph inh CS | G6PDH CS | Diaphorase act
C(=N\Nc1nc2ccccc2[nH]1)/c1ccc2c(c1)OCO2 | n | 96 | n | n | n
Cc1ccc(C(=O)Nc2onc(C)c2C#N)cc1 | n | n | n | n | n
CCOC(=O)/C(=C/C=C1\Sc2ccccc2N1CC)C(C)=O | n | n | n | n | n
COc1ccc(-n2nnc3c(SCC(=O)NCC4CCCO4)ncnc32)cc1 (configuration not stated) | n | 74.6 | n | n | n
O=C(CSCC(=O)NCc1ccco1)NCc1ccco1 | n | n | n | n | n
COc1ccccc1CN1CCN(C(CC(C)C)c2nnnn2Cc2cccs2)CC1 (configuration not stated) | n | x | n | n | n

Compound activity as filed in PubChem BioAssay.
